# Source: ChEMBL document CHEMBL1649165, “Activity profile in vitro of micafungin against Spanish clinical isolates of common and emerging species of yeasts and molds” (2009)
# *1 amine or outer side, *2 acyl side, *3 side chain or, on linkers, in order; H or OH if unused. Where a SMILES comes first, the peptide text is derived from it. Bridges are numbered along the chain shown (N, C = ends). [ ]: non-standard residue; d: D form. The star is where a group is joined. hTyr(3S-OH,4S-OH,3'-OSO3H) = N[C@H](C(=O)O)[C@H](O)[C@@H](O)c1ccc(O)c(OS(=O)(=O)O)c1; Orn(4R-OH,5R-OH) = O=C([C@H](C[C@@H](O)[C@@H](O)N[*:3])N[*:1])[*:2]; Pro(3S-OH,4S-Me) = C[C@H]1CN[C@H](C(=O)O)[C@H]1O; X1 = CCCCCOc1ccc(-c2cc(-c3ccc(C(=O)*)cc3)no2)cc1; Gln(3R-OH) = NC(=O)C[C@@H](O)[C@H](N)C(=O)O; Hyp = O=C(O)[C@@H]1C[C@@H](O)CN1
# Legend:
# Type in all cases: functional
# Candida parapsilosis = assay: Antimicrobial activity against Candida parapsilosis by broth microdilution method; conditions: Lodderomyces parapsilosis
# Outline: (§1)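 Clinical isolates from human patients, tested by broth microdilution using the AFST-EUCAST reference procedure for fermentative yeasts. The MIC was read per that reference method.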
# Pichia kudriavzevii = assay: Antimicrobial activity against Candida krusei by broth microdilution method; outline: as §1
# [1] = tested on: Meyerozyma guilliermondii; assay: Antimicrobial activity against Candida guilliermondii by broth microdilution method; outline: as §1
# Clavispora lusitaniae = assay: Antimicrobial activity against Candida lusitaniae by broth microdilution method; outline: as §1
# Diutina rugosa = assay: Antimicrobial activity against Candida rugosa by broth microdilution method; outline: as §1
# Debaryomyces hansenii = assay: Antimicrobial activity against Candida famata by broth microdilution method; outline: as §1
# Torulaspora delbrueckii = assay: Antimicrobial activity against Candida coliculosa by broth microdilution method; outline: as §1
# [Candida] inconspicua = Antimicrobial activity against Candida inconspicua by broth microdilution method; conditions: Pichia inconspicua; outline: as §1
# Candida orthopsilosis = assay: Antimicrobial activity against Candida orthopsilosis by broth microdilution method; conditions: Lodderomyces orthopsilosis; outline: as §1
# [2] = tested on: Kazachstania pintolopesii; assay: Antimicrobial activity against Candida pintolopesii by broth microdilution method; conditions: Arxiozyma pintolopesii; outline: as §1
# Magnusiomyces capitatus = assay: Antimicrobial activity against Dipodascus capitatus by broth microdilution method
# Geotrichum candidum = assay: Antimicrobial activity against Galactomyces geotrichum by broth microdilution method
# [3] = tested on: Cryptococcus deneoformans; assay: Antimicrobial activity against Cryptococcus neoformans var. neoformans by broth microdilution method
# Outline: (§2)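 Clinical isolates of nonfermentative yeasts, tested by broth microdilution following EUCAST recommendations. The only change from that method was a minor modification to improve growth.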
# Trichosporon asahii = assay: Antimicrobial activity against Trichosporon asahii by broth microdilution method
# Outline: (§3)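 Nonfermentative yeast clinical isolates (Rhodotorula, Trichosporon) tested by broth microdilution. The EUCAST yeast recommendations were followed strictly, with one minor modification to improve growth. MIC was read as the endpoint.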
# Trichosporon inkin = assay: Antimicrobial activity against Trichosporon inkin by broth microdilution method; outline: as §3
# Trichosporon ovoides = assay: Antimicrobial activity against Trichosporon ovoides by broth microdilution method; outline: as §3
# Trichosporon jirovecii = assay: Antimicrobial activity against Trichosporon jirovecii by broth microdilution method; conditions: Cutaneotrichosporon jirovecii; outline: as §3
# Naganishia albida = assay: Antimicrobial activity against Cryptococcus albidus by broth microdilution method; outline: as §2
# Ustilago = assay: Antimicrobial activity against Ustilago spp by broth microdilution method
# Papiliotrema laurentii = assay: Antimicrobial activity against Cryptococcus laurentii by broth microdilution method; outline: as §2
# Aspergillus fumigatus = assay: Antimicrobial activity against Aspergillus fumigatus by broth microdilution method
# Outline: (§4)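 Clinical mould isolates, tested by broth microdilution using the AFST-EUCAST reference method for filamentous fungi. For echinocandins, the endpoint was the minimum effective concentration: the lowest drug concentration giving aberrant hyphal growth, read with an inverted microscope.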
# Aspergillus ustus = assay: Antimicrobial activity against Aspergillus ustus by broth microdilution method; outline: as §4
# Aspergillus sclerotiorum = assay: Antimicrobial activity against Aspergillus sclerotiorum by broth microdilution method; outline: as §4
# Aspergillus = assay: Antimicrobial activity against Aspergillus spp. by broth microdilution method; outline: as §4
# Fusarium solani = assay: Antimicrobial activity against Fusarium solani by broth microdilution method
# Outline: (§5)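 Filamentous fungus clinical isolates tested by the AFST-EUCAST reference broth microdilution method for moulds. For echinocandins, the endpoint was the minimum effective concentration: the lowest drug concentration giving aberrant hyphal growth, read with an inverted microscope.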
# Paecilomyces variotii = assay: Antimicrobial activity against Paecilomyces variotii by broth microdilution method; outline: as §5
# Acremonium sp. = assay: Antimicrobial activity against Acremonium sp.by broth microdilution method; outline: as §4
# [4] = Antimicrobial activity against Hormographiella aspergillata by broth microdilution method; conditions: Coprinopsis cinerea; outline: as §5
# Fusarium equiseti = assay: Antimicrobial activity against Fusarium equiseti by broth microdilution method; outline: as §4
# Fusarium reticulatum = assay: Antimicrobial activity against Fusarium reticulatum by broth microdilution method; outline: as §5
# Coprinellus domesticus = assay: Antimicrobial activity against Hormographiella verticillata by broth microdilution method; outline: as §5
# Neurospora sitophila = assay: Antimicrobial activity against Chrysonilia sitophila by broth microdilution method; outline: as §4
# Lomentospora prolificans = assay: Antimicrobial activity against Scedosporium prolificans by broth microdilution method; outline: as §5
# Cladosporium = assay: Antimicrobial activity against Cladosporium spp. by broth microdilution method; outline: as §4
# [5] = tested on: Cladophialophora bantiana; assay: Antimicrobial activity against Cladophialophora bantiana by broth microdilution method; outline: as §4
# Scytalidium hyalinum = assay: Antimicrobial activity against Scytalidium hyalinum by broth microdilution method; conditions: Neoscytalidium hyalinum; outline: as §5
# Lichtheimia corymbifera = assay: Antimicrobial activity against Mycocladus corymbiferus by broth microdilution method; outline: as §5
# Rhizopus arrhizus = assay: Antimicrobial activity against Rhizopus oryzae by broth microdilution method; outline: as §5
# [6] = tested on: Cunninghamella bertholletiae; assay: Antimicrobial activity against Cunninghamella bertholletiae by broth microdilution method; outline: as §4
# Exophiala jeanselmei = assay: Antimicrobial activity against Exophiala jeanselmei by broth microdilution method
structure (smiles),measurement,setting,value
"CCCCCOc1ccc(-c2cc(-c3ccc(C(=O)N[C@H]4C[C@@H](O)[C@@H](O)NC(=O)[C@@H]5[C@@H](O)[C@@H](C)CN5C(=O)[C@H]([C@H](O)CC(N)=O)NC(=O)[C@H]([C@H](O)[C@@H](O)c5ccc(O)c(OS(=O)(=O)O)c5)NC(=O)[C@@H]5C[C@@H](O)CN5C(=O)[C@H]([C@@H](C)O)NC4=O)cc3)no2)cc1 [MICAFUNGIN] (X1-[Orn(4R-OH,5R-OH)]T[Hyp][hTyr(3S-OH,4S-OH,3'-OSO3H)][Gln(3R-OH)][Pro(3S-OH,4S-Me)]; lactam 1-C)",MIC50,Candida parapsilosis,0.5 µg/mL
same,MIC90,Candida parapsilosis,1 µg/mL
same,MIC50,Pichia kudriavzevii,0.03 µg/mL
same,MIC90,Pichia kudriavzevii,0.06 µg/mL
same,MIC50,[1],0.12 µg/mL
same,MIC90,[1],1 µg/mL
same,MIC50,Clavispora lusitaniae,0.03 µg/mL
same,MIC90,Clavispora lusitaniae,0.03 µg/mL
same,MIC50,Diutina rugosa,0.03 µg/mL
same,MIC90,Diutina rugosa,0.12 µg/mL
same,MIC50,Debaryomyces hansenii,0.03 µg/mL
same,MIC90,Debaryomyces hansenii,0.12 µg/mL
same,MIC50,Torulaspora delbrueckii,0.03 µg/mL
same,MIC90,Torulaspora delbrueckii,0.12 µg/mL
same,MIC50,[Candida] inconspicua,0.03 µg/mL
same,MIC90,[Candida] inconspicua,0.12 µg/mL
same,MIC50,Candida orthopsilosis,0.03 µg/mL
same,MIC90,Candida orthopsilosis,0.12 µg/mL
same,MIC50,[2],0.03 µg/mL
same,MIC90,[2],0.12 µg/mL
same,MIC50,Magnusiomyces capitatus,> 16 µg/mL
same,MIC90,Magnusiomyces capitatus,> 16 µg/mL
same,MIC50,Geotrichum candidum,> 16 µg/mL
same,MIC90,Geotrichum candidum,> 16 µg/mL
same,MIC50,[3],> 16 µg/mL
same,MIC90,[3],> 16 µg/mL
same,MIC50,Trichosporon asahii,> 16 µg/mL
same,MIC90,Trichosporon asahii,> 16 µg/mL
same,MIC50,Trichosporon inkin,> 16 µg/mL
same,MIC90,Trichosporon inkin,> 16 µg/mL
same,MIC50,Trichosporon ovoides,> 16 µg/mL
same,MIC90,Trichosporon ovoides,> 16 µg/mL
same,MIC50,Trichosporon jirovecii,> 16 µg/mL
same,MIC90,Trichosporon jirovecii,> 16 µg/mL
same,MIC50,Naganishia albida,> 16 µg/mL
same,MIC90,Naganishia albida,> 16 µg/mL
same,MIC50,Ustilago,> 16 µg/mL
same,MIC90,Ustilago,> 16 µg/mL
same,MIC50,Papiliotrema laurentii,> 16 µg/mL
same,MIC90,Papiliotrema laurentii,> 16 µg/mL
same,MIC50,Aspergillus fumigatus,0.03 µg/mL
same,MIC90,Aspergillus fumigatus,0.03 µg/mL
same,MIC50,Aspergillus ustus,0.06 µg/mL
same,MIC90,Aspergillus ustus,0.25 µg/mL
same,MIC50,Aspergillus sclerotiorum,0.06 µg/mL
same,MIC90,Aspergillus sclerotiorum,0.25 µg/mL
same,MIC50,Aspergillus,0.06 µg/mL
same,MIC90,Aspergillus,0.25 µg/mL
same,MIC50,Fusarium solani,> 16 µg/mL
same,MIC90,Fusarium solani,> 16 µg/mL
same,MIC50,Paecilomyces variotii,0.03 µg/mL
same,MIC90,Paecilomyces variotii,0.03 µg/mL
same,MIC50,Acremonium sp.,0.12 µg/mL
same,MIC90,Acremonium sp.,0.25 µg/mL
same,MIC50,[4],> 16 µg/mL
same,MIC90,[4],> 16 µg/mL
same,MIC50,Fusarium equiseti,> 16 µg/mL
same,MIC90,Fusarium equiseti,> 16 µg/mL
same,MIC50,Fusarium reticulatum,> 16 µg/mL
same,MIC90,Fusarium reticulatum,> 16 µg/mL
same,MIC50,Coprinellus domesticus,> 16 µg/mL
same,MIC90,Coprinellus domesticus,> 16 µg/mL
same,MIC50,Neurospora sitophila,> 16 µg/mL
same,MIC90,Neurospora sitophila,> 16 µg/mL
same,MIC50,Lomentospora prolificans,8 µg/mL
same,MIC90,Lomentospora prolificans,> 16 µg/mL
same,MIC50,Cladosporium,0.03 µg/mL
same,MIC90,Cladosporium,0.06 µg/mL
same,MIC50,[5],0.03 µg/mL
same,MIC90,[5],0.06 µg/mL
same,MIC50,Scytalidium hyalinum,0.03 µg/mL
same,MIC90,Scytalidium hyalinum,0.06 µg/mL
same,MIC50,Lichtheimia corymbifera,> 16 µg/mL
same,MIC90,Lichtheimia corymbifera,> 16 µg/mL
same,MIC50,Rhizopus arrhizus,> 16 µg/mL
same,MIC90,Rhizopus arrhizus,> 16 µg/mL
same,MIC50,[6],> 16 µg/mL
same,MIC90,[6],> 16 µg/mL
same,MIC50,Exophiala jeanselmei,0.03 µg/mL
same,MIC90,Exophiala jeanselmei,0.06 µg/mL
